One may read the fraction unbound as the share of the substance not bound to proteins or other matrix. Higher therefore signals much free substance. A word on the pKi: it is −log10 of the Ki, conventionally taken in molar units. Low readings indicate a high Ki, high ones a low Ki. By logD is commonly meant lipophilicity at a set pH, counting ionised and neutral species. A high value points to a more lipophilic compound.

pKi: −log10 of the molar value.

Consider two molecules from ChEMBL document CHEMBL2062493, “Synthesis and evaluation of [¹¹C]Cimbi-806 as a potential PET ligand for 5-HT₇ receptor imaging” (Bioorg Med Chem, 2012).

A short description of data set [1]: Drug uptake in Danish Landrace pig striatum pre-treated with SB269970 at 468+/-31 MBq, iv administered 30 mins post SB269970-treatment measured up to 20 mins by PET scanning. To be noted: in vivo. It is filed as ADME, organism-based, Sus scrofa. The method in brief:
(§1)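 Images were co-registered to an MRI atlas of the pig brain. Striatum was the mean of caudate and putamen, thalamus the mean of lateral and medial thalamus, and each region left/right averaged. Uptake is expressed as SUV (kBq/mL normalized to injected dose per kg). For the blocking condition, SB-269970 was infused at 0.5–1.0 mg/kg/h from 30 min before the second scan.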

Data set [2] in a line: Drug uptake in Danish Landrace pig striatum at 468+/-31 MBq, iv after 20 mins by PET scanning. The conditions noted are these: in vivo. It is filed as ADME, organism-based, Sus scrofa. In outline:
as §1

In data set [3] the test system is Plasma. Kind of data set: Drug metabolism in Danish Landrace pig plasma at 468+/-31 MBq, iv. It is filed as ADME, Sus scrofa. The method in brief: (§2)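 Blood was drawn at 2.5–90 min and centrifuged; plasma was filtered 0.45 µm and analysed for parent and radiometabolites by column-switching HPLC with online radioactivity detection. For the blocking condition, SB-269970 was infused at 0.5–1.0 mg/kg/h from 30 min before the second scan and continued throughout it.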

Data set [4] can be described thus: Drug uptake in Danish Landrace pig cerebellum pre-treated with SB269970 at 468+/-31 MBq, iv administered 30 mins post SB269970-treatment measured up to 20 mins by PET scanning. It is filed as ADME, organism-based, Sus scrofa. To be noted: in vivo. In outline: as §1
The nature of data set [5]: Drug uptake in Danish Landrace pig thalamus at 468+/-31 MBq, iv up to 20 mins by PET scanning. It is filed as ADME, organism-based, Sus scrofa. The conditions noted are these: in vivo. The method in brief:
as §1

Data set [6] relates to Plasma. The data set is described as follows: Drug metabolism in Danish Landrace pig plasma pre-treated with SB269970 at 468+/-31 MBq, iv administered 30 mins post SB269970-treatment measured upto 90 mins. It is filed as ADME, organism-based, Sus scrofa. To be noted: in vivo. In outline: as §2
The nature of data set [7]: Free fraction in Danish Landrace pig plasma at 5 MBq after 3 hrs by equilibrium dialysis. It is filed as ADME, cell-free, Sus scrofa.
Data set [8] is described as follows: Drug uptake in Danish Landrace pig cerebellum at 468+/-31 MBq, iv up to 20 mins by PET scanning. It is filed as ADME, organism-based, Sus scrofa. To be noted: in vivo. The method in brief:
as §1

Data set [9] in a line: Drug uptake in Danish Landrace pig cerebellum at 468+/-31 MBq, iv after 20 mins by PET scanning. It is filed as ADME, organism-based, Sus scrofa. The conditions noted are these: in vivo. The method in brief:
as §1

A short description of data set [10]: Drug uptake in Danish Landrace pig striatum at 468+/-31 MBq, iv up to 20 mins by PET scanning. It is filed as ADME, organism-based, Sus scrofa. The conditions noted are these: in vivo. The method in brief:
as §1

Data set [11] can be described thus: Drug uptake in Danish Landrace pig thalamus at 468+/-31 MBq, iv after 20 mins by PET scanning. It is filed as ADME, organism-based, Sus scrofa. The conditions noted are these: in vivo. In outline: as §1
The nature of data set [12]: Drug uptake in Danish Landrace pig thalamus pre-treated with SB269970 at 468+/-31 MBq, iv administered 30 mins post SB269970-treatment measured up to 20 mins by PET scanning. It is filed as ADME, organism-based, Sus scrofa. The conditions noted are these: in vivo. The method in brief: as §1
Data set [13] in a line: Displacement of [3H]SB269970 from 5HT7R in Danish Landrace pig brain section after 2 hrs by autoradiography. The arrangement: species or system Sus scrofa. The method in brief:
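Pig brain sections incubated 2 h with [3H]SB-269970 plus varying competitor in 50 mM Tris–HCl pH 7.4. Washes were 3 × 5 min in ice-cold buffer, then a dip in ice-cold water. Sections were dried and exposed to tritium-sensitive plates for 14 days. Specific binding (total minus non-specific) was plotted against competitor concentration.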
Background: In a radioligand displacement assay an active substance lowers the binding of a labelled ligand.

A short description of data set [14]: Lipophilicity, log D of the compound at pH 7.4 by HPLC analysis. It is filed as physicochemical. The conditions noted are these: buffer. The method in brief:
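Measured by RP-HPLC on a C8 column at 37 °C with 50:50 25 mM sodium phosphate pH 7.4/MeOH at 2 mL/min and UV detection at 254 nm. LogD was derived from log retention factor via a calibration line of reference compounds with known logD.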

Turning to `COc1cccc(OC)c1-c1cccc(CCN(C)[11CH3])c1`, the Drug uptake entry in [1] is “Not Active”; in data set [2], “Not Active”; in data set [4], “Not Active”; in [5], “Active”; in data set [8], “Active”; in data set [9], “Not Active”. The Drug uptake result was “Active” in data set [10], “Not Active” in data set [11] and “Not Active” in data set [12]. The Drug metabolism result in the data set on Plasma [3] and in the data set on Plasma [6] was “Active” each time. Moreover, in [7], the free fraction (fraction unbound) at 3 h, 5 MBq stood at 0.235.
In data set [13], `COc1cccc(OC)c1-c1cccc(CCN(C)C)c1` showed a pKi of 8.05. Besides, the pH-dependent lipophilicity (logD) in data set [14] turned out to be 4.4.
